Most compounds without a hit are left out; they make up all but 2% or so of the library.
PKA-R2B activ – activators of PKA-R2B holoenzyme, primary screen, biochemical, fluorescence polarization, Cy5-IP20, human; PKA-R2B holoenzyme dissociation; R2B truncated from residue 108, S112A mutant; 0% DMSO only, 100% 113 µM cGMP; activation, % at 11.4 µM; actives 0.079% (n = 340,000); AID 504700, 2011;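 active = activation above a cutoff set at the mean over all compounds plus 3 SD, cut at about 18% in these data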;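 note: higher means more holoenzyme dissociation and a rise in polarization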
CAL PDZ FP-1 – CAL PDZ peptide-binding inhibitors, primary screen, biochemical, fluorescence polarization, Cer-tagged CAL PDZ, HTS; Golgi-associated PDZ and coiled-coil motif-containing protein (Homo sapiens), Q9HD26; purified CAL PDZ, TMR-peptide fluorescence polarization, 1 h; inhibition, % at 20 µM; actives 0.02% (n = 330,000); AID 504414, 2011;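 active = highest replicate inhibition of at least 40%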
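material = purified tagged CAL PDZ domain construct (CerCALP) | buffer or medium = sodium phosphate/NaCl buffer pH 7.4 with TCEP, IgG, Thesit | reagent = TMR-labelled reporter peptide T*-PRC34 bound in PDZ groove | incubation = 1 h room-temperature incubation prior to read | measured by = fluorescence polarization (mP) | evaluation = percent inhibition from loss of millipolarization | control set = unlabelled peptide and DMSO controls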
PKA-R1A activ – activators of PKA-R1A holoenzyme, primary screen, biochemical, fluorescence polarization, Cy5-IP20, bovine R1A, mouse PKAc; cAMP-dependent protein kinase type I-alpha regulatory subunit (Bos taurus) + …; PKA-R1A dissociation; scaled: DMSO 0%, 113 µM cGMP 100%; activation, % at 11.4 µM; actives 0.083% (n = 340,000);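 active = percent activation above the mean of all tested compounds plus 3 SD, cut at about 19% in these data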;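 note: higher means more PKAc released from R1A so a rise in polarization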
CAL PDZ FP-2 – untagged CAL PDZ binding inhibitors, primary screen, biochemical, fluorescence polarization, HTS; inhibition, % at 24.9 µM; actives 0.92% (n = 300,000); Golgi-associated PDZ and coiled-coil motif-containing protein (Homo sapiens), Q9HD26; AID 602252, 2012; purified CAL PDZ, TMR-peptide fluorescence polarization, 1 h;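 active = mean inhibition of at least 30% with at least half of replicates also reaching 30%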
dFosB act-1 – activators of delta FosB homodimer, primary screen, biochemical, fluorescence polarization, TAMRA-CDK5 oligo, single point | purified delta FosB; percent of positive-control signal above neutral wells | actives 0.99% (n = 340,000) | Protein FosB (Mus musculus), P13346 | activation, % at 25 µM;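 active = mean activation above about 17%, with every replicate also reaching it, limit read from the data, passing the limit was not always enough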
Target sequence (P13346 whole entry, looked up): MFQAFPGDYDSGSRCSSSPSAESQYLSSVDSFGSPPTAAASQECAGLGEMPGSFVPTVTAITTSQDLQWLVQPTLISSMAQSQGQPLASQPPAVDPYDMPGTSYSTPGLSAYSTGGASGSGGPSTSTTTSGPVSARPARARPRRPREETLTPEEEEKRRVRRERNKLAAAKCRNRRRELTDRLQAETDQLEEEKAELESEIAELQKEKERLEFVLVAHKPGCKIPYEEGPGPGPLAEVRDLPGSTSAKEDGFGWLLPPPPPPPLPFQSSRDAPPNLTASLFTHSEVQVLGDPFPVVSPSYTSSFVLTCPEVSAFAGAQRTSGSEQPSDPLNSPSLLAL
NTR1 agonist – agonists of human NTR1, primary screen, imaging, U2OS cells, beta-arrestin-GFP, high content; actives 0.17% (n = 330,000); AID 493036, 2011; NTR1-U2OS beta-arrestin-GFP spot imaging, agonist mode; activation, % at 20 µM; Neurotensin receptor type 1 (Homo sapiens), P30989;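 active = activation at or above 40% of the spot to cytoplasm intensity ratio, with at least 20 cells analyzed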
dFosB act-2 – activators of mouse delta FosB DNA binding, confirmation, biochemical, fluorescence polarization, TAMRA-CDK5 oligo, cherry-picked samples | shares compounds with dFosB act-1 | purified delta FosB; normalised: neutral wells 0, positive control 100 | activation, % at 24.9 µM | 2,400 tested, under 10 active | AID 588690, 2011;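 active = highest replicate activation at or above 34% and every replicate reaching that threshold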;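 note: higher polarization means more probe DNA bound by delta FosB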
Of the large screens only hits and unclear results are named; the others gave an inactive call (follow-up assays come after a bar, where shown).

O=C(CCC(=O)Nc1ccc(Cl)cc1Cl)NNC(=O)Nc1ccccc1	dFosB act-1 33.9 (no result: CAL PDZ FP-2) | dFosB act-2 inactive
C/C(=N\NC(=O)c1ccc(CN(C)S(=O)(=O)c2ccc(C)cc2)cc1)c1ccc(OC(F)F)cc1	dFosB act-1 26.1 | dFosB act-2 inactive
O=C(NCc1ccccn1)c1ccc2c(=O)n3nc(Nc4ccccc4)sc3nc2c1	dFosB act-1 27 | dFosB act-2 inactive
COc1ccc(/C=N\NC(=O)c2cc3c(ccc4ccccc43)o2)cc1O	none
COc1ccc(C(O)(c2ccccc2OC)C(CN2CCOCC2)c2ccccc2)cc1 (centres undefined)	none
C=CCC(C#Cc1ccccc1)[N+](C)(C)CC=C (centres undefined)	none (no result: CAL PDZ FP-2)
COc1ccc(Nc2oc(COc3ccc(Cl)cc3)nc2C#N)cc1	dFosB act-1 22 | dFosB act-2 inactive
O=C(CCS(=O)(=O)Cc1ccccc1F)NCc1ccccc1Cl	dFosB act-1 18 | dFosB act-2 inactive
O=C(CN1CCCCC1)Nc1nc(-c2ccccc2)cs1	none
CCOC(=O)c1c(N/N=C/c2cccnc2)n[nH]c1C	none
O=C(/C=C/c1ccccc1)NC(NC(=S)Nc1ccc(Cl)cc1)C(Cl)(Cl)Cl (centres undefined)	dFosB act-1 24 | dFosB act-2 inactive
CCNC(=S)N(CCc1cccc(C)c1)Cc1cc2cc(OC)c(OC)cc2[nH]c1=O	none
Cn1c(=O)oc2cc(S(=O)(=O)N3CCCC(C(=O)NCc4ccc5c(c4)OCO5)C3)ccc21 (centres undefined)	dFosB act-1 46 | dFosB act-2 inactive
COc1ccc(C(=O)Nc2ccccc2C(=O)NC(Cc2ccc(O)cc2)C(=O)NNC(=O)c2ccc(C)cc2)cc1 (centres undefined)	dFosB act-1 100 | dFosB act-2 inactive
COc1ccc(/C=N/NC(=O)c2ccc(COc3cccc4cccnc34)cc2)cc1O	none
Cc1ccc(C(=O)N2CCC(C(=O)c3c(C)cc(C)cc3C)CC2)cc1	none
CC1(C)CC(N=c2cc(-c3ccccc3)oc3ccc(Cl)cc23)CC(C)(C)N1	dFosB act-1 40 (no result: CAL PDZ FP-2, NTR1 agonist) | dFosB act-2 inactive
CN1OC[C@@H]2CN[C@H](c3cccc(-c4ccccc4)c3)C[C@@H]21	none (no result: NTR1 agonist)
NC(=O)C(NN=C(c1ccccc1)c1ccccc1)c1ccccc1 (centres undefined)	none (no result: CAL PDZ FP-1, CAL PDZ FP-2, dFosB act-1, NTR1 agonist)
NS(=O)(=O)c1cccc(NC(=O)C(Cc2ccccc2)NC(=O)c2ccccc2)c1 (centres undefined)	none
CCOC(=O)c1c(C)[nH]c(C(=O)OC(C)C(=O)NC2CCCCC2C)c1C (centres undefined)	dFosB act-1 49.0 | dFosB act-2 inactive
O=C(Nc1ccc(Br)cc1)c1ccc(Br)c(S(=O)(=O)Nc2cccnc2)c1	dFosB act-1 27.8 | dFosB act-2 inactive
COc1ccc2nc(NC(=O)C3CCCN(S(=O)(=O)c4cccc5nsnc45)C3)sc2c1 (centres undefined)	dFosB act-1 25 | dFosB act-2 inactive
Cc1ccc(NC(=O)CN2CCN(C(=O)C3CC3)CC2)c(F)c1	none (no result: CAL PDZ FP-1, CAL PDZ FP-2, dFosB act-1, NTR1 agonist)
CCN1CCN(Cc2nnc(-c3ccccc3)o2)CC1	none
Nc1nc(COC(=O)c2ccc3c(c2)OCCO3)nc(Nc2ccccc2)n1	none
O=C(Cn1c(=O)c2cccn2c2ccccc21)Nc1cc(F)ccc1F	none
CCC(OCC(O)CN1CCN(CCN2C(=O)c3cccc4cccc(c34)C2=O)CC1)c1ccccc1 (centres undefined)	dFosB act-1 30.2 | dFosB act-2 inactive
Cc1cc(Nc2ccc3c(c2)OCCO3)c2cc(Cl)ccc2n1	dFosB act-1 29 | dFosB act-2 inactive
O=C(c1cc(-c2cccc(Cl)c2)on1)N1CCN(c2ccc(F)cc2)CC1	dFosB act-1 21 | dFosB act-2 inactive
O=C(NCC1CCCCC1)c1cccc(Br)c1	none
CCCCN(CCCC)CCCN1CC(=O)N2[C@@H](Cc3c([nH]c4ccccc34)C2(C)C)C1=O	none
CC(=O)N1CCN(C(=O)c2ccc(S(=O)(=O)Nc3ccccc3F)cc2)CC1	none
COc1ccc(/C=N\NC(=O)c2ccc(-c3ccccc3)cc2)cc1COC(C)=O	dFosB act-1 34 | dFosB act-2 inactive
CCOC(=O)c1[nH]c2c(c1C)C(=O)CC(c1ccc(F)cc1)C2 (centres undefined)	dFosB act-1 21 (no result: CAL PDZ FP-2) | dFosB act-2 inactive
CCCCCc1c2c(cc(O)c1C(=O)O)OC(=O)c1c(cc(OC)cc1C(=O)CCCC)O2	none
O=C(Nc1ccc2c(c1)OCO2)Nc1ccc(Cl)cc1Cl	dFosB act-1 29 | dFosB act-2 inactive
COc1cc(C(=O)N/N=C/c2ccc(OC(=O)c3ccccc3Cl)c(OC)c2)ccc1O	dFosB act-1 25 (no result: CAL PDZ FP-2) | dFosB act-2 inactive
O=C(OCC(=O)N1CCCc2ccccc21)c1cc(S(=O)(=O)N2CCOCC2)ccc1F	none
O=C(COC(=O)/C=C/c1ccc(Cl)cc1)Nc1ccc2[nH]c(=O)[nH]c2c1	dFosB act-1 22 | dFosB act-2 inactive
COc1ccc2c(c1)CCc1c(C(=O)Nc3ccn(Cc4ccc(C)cc4)n3)noc1-2	dFosB act-1 28 (no result: CAL PDZ FP-2) | dFosB act-2 inactive
CC(=O)Nc1ccc(NC(=O)c2ccc(COc3ccccc3Br)o2)cc1	dFosB act-1 69 | dFosB act-2 inactive
Cc1cccc(/C=C/c2nc3ccccc3c(=O)[nH]2)c1	none (no result: CAL PDZ FP-2)
O=C(NC(Cc1ccccc1)c1nc2ccccc2[nH]1)c1ccc(Cl)c([N+](=O)[O-])c1 (centres undefined)	dFosB act-1 30.8 | dFosB act-2 inactive
Cn1c(=O)c(C(=O)NCCc2ccc(Cl)cc2)c(O)c2ccccc21	none (no result: CAL PDZ FP-2)
